Assay results as given in ChEMBL document CHEMBL1137547, “Synthesis and antifungal activities of novel 2-aminotetralin derivatives” (2007).
In brackets after ≈: the same amount, converted by molar mass.

How the values were obtained:
Type in all cases: functional
[1] = test system: Fonsecaea compacta; experiment: Antifungal activity against Fonsecaea compacta
In short: (§1)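 NCCLS broth serial dilution in RPMI 1640 buffered with 0.165 M MOPS. Compounds were dissolved in DMSO and serially diluted in medium. Strains came from ATCC or clinical isolates. The growth MIC for filamentous fungi was read at 7 d, taken as the lowest concentration giving ≥80% turbidity inhibition versus the growth control.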

[2] = test system: Candida parapsilosis; experiment: Antifungal activity against Candida parapsilosis after 24 hrs; settings: Lodderomyces parapsilosis
In short: (§2)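 Candida yeasts were tested by NCCLS microdilution in RPMI 1640 buffered with 0.165 M MOPS and incubated at 35 °C. Compounds were dissolved in DMSO and serially diluted in medium. Isolates came from ATCC or the clinic. The MIC was read at 24 h as the lowest concentration achieving ≥80% growth inhibition versus the control.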

[3] = test system: Trichophyton rubrum; experiment: Antifungal activity against Trichophyton rubrum
In short: (§3)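 Dermatophytes were tested by NCCLS serial dilution in RPMI 1640 with 0.165 M MOPS and incubated at 28 °C. Compounds were dissolved in DMSO and diluted in medium. Strains came from ATCC or clinical isolates. The MIC was read at 7 d as the lowest concentration reducing turbidity by ≥80% relative to the drug-free control.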

[4] = test system: Microsporum; experiment: Antifungal activity against Microsporum gypseum; in short: as §3
[5] = test system: Candida albicans; experiment: Antifungal activity against Candida albicans after 24 hrs; in short: as §2
[6] = test system: Cryptococcus neoformans; experiment: Antifungal activity against Cryptococcus neoformans after 72 hrs
In short: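 Cryptococcus neoformans was tested by NCCLS serial dilution in MOPS-buffered (0.165 M) RPMI 1640 at 35 °C. Compounds were dissolved in DMSO and diluted in medium. The MIC was read at 72 h as the lowest concentration giving turbidity inhibition of ≥80% relative to the growth control.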

[7] = test system: Aspergillus fumigatus; experiment: Antifungal activity against Aspergillus fumigatus; in short: as §1
[8] = test system: Candida albicans; experiment: Antifungal activity against fluconazole-resistant Candida albicans 01010 after 24 hrs
In short: (§4)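 Broth serial dilution MIC per NCCLS in 96-well format; medium RPMI 1640 buffered with 0.165 M MOPS; compounds dissolved in DMSO and serially diluted in medium; clinical C. albicans isolates incubated at 35 °C, read at 24 h; MIC = lowest concentration giving turbidity […] inhibition relative to growth control; fluconazole and I-6 as control drugs.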

[9] = test system: Candida albicans; experiment: Antifungal activity against fluconazole-resistant Candida albicans 0511655 after 24 hrs; in short: as §4
[10] = test system: Candida albicans; experiment: Antifungal activity against fluconazole-resistant Candida albicans 18 after 24 hrs; in short: as §4
[11] = test system: Candida albicans; experiment: Antifungal activity against fluconazole-resistant Candida albicans 25 after 24 hrs; in short: as §4

With `CCCCCCCCCCCCCCNC1CCc2c(cccc2OC)C1` (stereo unspecified) the MIC [1] was 64 µM (≈ 23.9 µg/mL), the MIC [2] was > 64 µM and the MIC [3] was 8 µM (≈ 2.99 µg/mL). The MIC [4] was > 64 µM, the MIC [5] was > 64 µM and the MIC [6] was 32 µM (≈ 12 µg/mL). The MIC [7] was > 64 µM.

`CCCCCCCCCNC1CCc2cc(OC)ccc2C1` (stereo unspecified) showed an MIC [8] of 0.125 µM (≈ 0.0379 µg/mL), an MIC [1] of 2 µM (≈ 0.607 µg/mL) and an MIC [2] of 0.5 µM (≈ 0.152 µg/mL). For the same molecule, the MIC [3] was 1 µM (≈ 0.303 µg/mL), the MIC [4] was 4 µM (≈ 1.21 µg/mL) and the MIC [9] was 0.0625 µM (≈ 0.019 µg/mL). It also gave an MIC [5] of 0.0625 µM (≈ 0.019 µg/mL), an MIC [6] of 4 µM (≈ 1.21 µg/mL) and an MIC [10] of 0.0625 µM (≈ 0.019 µg/mL). The MIC [7] was 64 µM (≈ 19.4 µg/mL) and the MIC [11] was 0.0625 µM (≈ 0.019 µg/mL).

In the case of `CCCCCCCCCCNC1CCc2c(cccc2OC)C1` (stereo unspecified), the MIC [8] is reported as 8 µM (≈ 2.54 µg/mL), the MIC [1] is reported as 1 µM (≈ 0.318 µg/mL) and the MIC [2] is reported as 8 µM (≈ 2.54 µg/mL). It also gave an MIC [3] of 1 µM (≈ 0.318 µg/mL), an MIC [4] of 4 µM (≈ 1.27 µg/mL) and an MIC [9] of 8 µM (≈ 2.54 µg/mL). The MIC [5] was 0.0312 µM (≈ 0.00992 µg/mL), the MIC [6] was 1 µM (≈ 0.318 µg/mL) and the MIC [10] was 4 µM (≈ 1.27 µg/mL). The MIC [7] was 16 µM (≈ 5.08 µg/mL) and the MIC [11] was 4 µM (≈ 1.27 µg/mL).

In the case of `C[C@@H]1[C@H](O)[C@@H](C)/C=C/C=C/C=C/C=C/C=C/C=C/C=C/[C@H](O[C@@H]2O[C@H](C)[C@@H](O)[C@H](N)[C@@H]2O)C[C@@H]2O[C@](O)(C[C@@H](O)C[C@@H](O)[C@H](O)CC[C@@H](O)C[C@@H](O)CC(=O)O[C@H]1C)C[C@H](O)[C@H]2C(=O)O` [AMPHOTERICIN B], the MIC [8] is reported as 0.64 µM (≈ 0.591 µg/mL), the MIC [9] is reported as 0.25 µM (≈ 0.231 µg/mL) and the MIC [10] is reported as 2 µM (≈ 1.85 µg/mL). It also gave an MIC [11] of 0.5 µM (≈ 0.462 µg/mL).

With `OC(Cn1cncn1)(Cn1cncn1)c1ccc(F)cc1F` [FLUCONAZOLE] the MIC [8] was > 64 µM, the MIC [1] was 16 µM (≈ 4.9 µg/mL) and the MIC [2] was 0.5 µM (≈ 0.153 µg/mL). The MIC [3] was 1 µM (≈ 0.306 µg/mL), the MIC [4] was 16 µM (≈ 4.9 µg/mL) and the MIC [9] was > 64 µM. For the same molecule, the MIC [5] was 8 µM (≈ 2.45 µg/mL), the MIC [6] was 2 µM (≈ 0.613 µg/mL) and the MIC [10] was > 64 µM. The MIC [7] was > 64 µM and the MIC [11] was > 64 µM.

`CCC(C)n1ncn(-c2ccc(N3CCN(c4ccc(OCC5COC(Cn6cncn6)(c6ccc(Cl)cc6Cl)O5)cc4)CC3)cc2)c1=O` (stereo unspecified) [ITRACONAZOLE] was tested, and the MIC [8] was > 64 µM, the MIC [9] was 64 µM (≈ 45.2 µg/mL) and the MIC [10] was > 64 µM. The MIC [11] was > 64 µM.

Work on `CC(=O)N1CCN(c2ccc(OC[C@@H]3CO[C@@](Cn4ccnc4)(c4ccc(Cl)cc4Cl)O3)cc2)CC1` [KETOCONAZOLE] yielded an MIC [8] of 8 µM (≈ 4.25 µg/mL), an MIC [9] of 8 µM (≈ 4.25 µg/mL) and an MIC [10] of 4 µM (≈ 2.13 µg/mL). It also gave an MIC [11] of 8 µM (≈ 4.25 µg/mL).

`CN(C/C=C/C#CC(C)(C)C)Cc1cccc2ccccc12` [TERBINAFINE] showed an MIC [8] of 32 µM (≈ 9.33 µg/mL), an MIC [9] of 8 µM (≈ 2.33 µg/mL) and an MIC [10] of 8 µM (≈ 2.33 µg/mL). It also gave an MIC [11] of 4 µM (≈ 1.17 µg/mL).
